Reference: ChEMBL document CHEMBL1275477, “Discovery and characterization of QPT-1, the progenitor of a new class of bacterial topoisomerase inhibitors” (Antimicrob Agents Chemother, 2008)
In brackets after ≈: the same amount, converted by molar mass.

Legend:
Assay type in all cases: functional
Staphylococcus aureus [1] = assay: Antibacterial activity against methicillin-susceptible Staphylococcus aureus UC9218 by broth microdilution method
In short: (§1)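 Broth microdilution MIC following National Committee for Clinical Laboratory Standards methods. Plasmid-borne GyrB in transformed S. aureus strains was overexpressed by adding 100 ng/ml doxycycline.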

Staphylococcus aureus [2] = assay: Antibacterial activity against Staphylococcus aureus UC9218 by broth microdilution method in presence of 25% serum; in short: as §1
Staphylococcus aureus [3] = assay: Antibacterial activity against Staphylococcus aureus UC9218 by broth microdilution method in presence of 50% serum; in short: as §1
Staphylococcus aureus [4] = assay: Antibacterial activity against methicillin and ciprofloxacin-resistant Staphylococcus aureus UC12673 by broth microdilution method; in short: as §1
Staphylococcus aureus [5] = assay: Antibacterial activity against methicillin-resistant Staphylococcus aureus UC9213 by broth microdilution method; in short: as §1
[6] = tested on: Staphylococcus epidermidis; assay: Antibacterial activity against methicillin and ciprofloxacin-resistant Staphylococcus epidermidis UC12084 by broth microdilution method; in short: as §1
Streptococcus pneumoniae [7] = assay: Antibacterial activity against Streptococcus pneumoniae UC9912 by broth microdilution method; in short: as §1
Streptococcus pneumoniae [8] = assay: Antibacterial activity against Streptococcus pneumoniae UC15142 by broth microdilution method; in short: as §1
Streptococcus pyogenes = assay: Antibacterial activity against Streptococcus pyogenes UC152 by broth microdilution method; in short: as §1
Enterococcus faecalis = assay: Antibacterial activity against Enterococcus faecalis UC9217 by broth microdilution method; in short: as §1
Enterococcus faecium = assay: Antibacterial activity against Enterococcus faecium UC12712 by broth microdilution method; in short: as §1
Haemophilus influenzae = assay: Antibacterial activity against Haemophilus influenzae UC30063 by broth microdilution method; in short: as §1
Moraxella catarrhalis = assay: Antibacterial activity against Moraxella catarrhalis UC3067 by broth microdilution method; in short: as §1
Escherichia coli = assay: Antibacterial activity against Escherichia coli UC6674 by broth microdilution method; in short: as §1
Klebsiella pneumoniae = assay: Antibacterial activity against Klebsiella pneumoniae UC12081 by broth microdilution method; in short: as §1
Pseudomonas aeruginosa = assay: Antibacterial activity against Pseudomonas aeruginosa UC6676 by broth microdilution method; in short: as §1
Staphylococcus aureus [9] = assay: Antibacterial activity against methicillin-susceptible Staphylococcus aureus by broth microdilution method; in short: as §1
Staphylococcus aureus [10] = assay: Antibacterial activity against methicillin-resistant Staphylococcus aureus by broth microdilution method; in short: as §1
Staphylococcus aureus [11] = assay: Antibacterial activity against ciprofloxacin-resistant Staphylococcus aureus by broth microdilution method; in short: as §1
Streptococcus pneumoniae [12] = assay: Antibacterial activity against Streptococcus pneumoniae by broth microdilution method; in short: as §1
Streptococcus pneumoniae [13] = assay: Antibacterial activity against ciprofloxacin-resistant Streptococcus pneumoniae by broth microdilution method; in short: as §1
Staphylococcus aureus [14] = assay: Antibacterial activity against Staphylococcus aureus RN4220 by broth microdilution method; in short: as §1
Staphylococcus aureus [15] = assay: Antimicrobial activity against Staphylococcus aureus 286607-R1 by broth microdilution method; in short: as §1
Staphylococcus aureus [16] = assay: Antimicrobial activity against Staphylococcus aureus 286607-R1 harboring wild type gyrB by broth microdilution method; in short: as §1
Staphylococcus aureus [17] = assay: Antimicrobial activity against Staphylococcus aureus RN4220 expressing gyrB D437N mutant gene by broth microdilution method; in short: as §1

C[C@H]1CN2c3ccc([N+](=O)[O-])cc3CC3(C(=O)NC(=O)NC3=O)[C@@H]2[C@@H](C)O1
MIC (Staphylococcus aureus [1]): 128 µg/mL (≈ 342 µM) | MIC (Staphylococcus aureus [2]): 128 µg/mL | MIC (Staphylococcus aureus [3]): > 128 µg/mL | MIC (Staphylococcus aureus [4]): > 64 µg/mL | MIC (Staphylococcus aureus [5]): > 64 µg/mL | MIC [6]: > 64 µg/mL | MIC (Streptococcus pneumoniae [7]): > 128 µg/mL | MIC (Streptococcus pneumoniae [8]): > 128 µg/mL | MIC (Streptococcus pyogenes): > 64 µg/mL | MIC (Enterococcus faecalis): > 128 µg/mL | MIC (Enterococcus faecium): > 64 µg/mL | MIC (Haemophilus influenzae): > 128 µg/mL | MIC (Moraxella catarrhalis): > 64 µg/mL | MIC (Escherichia coli): > 128 µg/mL | MIC (Klebsiella pneumoniae): > 64 µg/mL | MIC (Pseudomonas aeruginosa): > 64 µg/mL | MIC (Staphylococcus aureus [9]): > 64 µg/mL | MIC50 (Staphylococcus aureus [9]): > 64 µg/mL | MIC90 (Staphylococcus aureus [9]): > 64 µg/mL | MIC (Staphylococcus aureus [10]): > 64 µg/mL | MIC50 (Staphylococcus aureus [10]): > 64 µg/mL | MIC90 (Staphylococcus aureus [10]): > 64 µg/mL | MIC (Staphylococcus aureus [11]): 64 µg/mL (≈ 171 µM) | MIC50 (Staphylococcus aureus [11]): 64 µg/mL (≈ 171 µM) | MIC90 (Staphylococcus aureus [11]): > 64 µg/mL | MIC (Streptococcus pneumoniae [12]): > 64 µg/mL | MIC50 (Streptococcus pneumoniae [12]): > 64 µg/mL | MIC90 (Streptococcus pneumoniae [12]): > 64 µg/mL | MIC (Streptococcus pneumoniae [13]): > 64 µg/mL | MIC50 (Streptococcus pneumoniae [13]): > 64 µg/mL | MIC90 (Streptococcus pneumoniae [13]): > 64 µg/mL

CN[C@@H]1[C@H](O)[C@H](NC)[C@H]2O[C@@]3(O)C(=O)C[C@@H](C)O[C@H]3O[C@@H]2[C@H]1O [SPECTINOMYCIN]
MIC (Staphylococcus aureus [14]): 64 µg/mL (≈ 193 µM) | MIC (Staphylococcus aureus [15]): 64 µg/mL (≈ 193 µM) | MIC (Staphylococcus aureus [16]): 64 µg/mL (≈ 193 µM) | MIC (Staphylococcus aureus [17]): 64 µg/mL (≈ 193 µM)

CO[C@H]1/C=C/O[C@@]2(C)Oc3c(C)c(O)c4c(O)c(c(/C=N/N5CCN(C)CC5)c(O)c4c3C2=O)NC(=O)/C(C)=C\C=C\[C@H](C)[C@H](O)[C@@H](C)[C@@H](O)[C@@H](C)[C@H](OC(C)=O)[C@@H]1C [RIFAMPIN]
MIC (Staphylococcus aureus [14]): < 0.625 µg/mL | MIC (Staphylococcus aureus [15]): < 0.625 µg/mL

CCn1cc(C(=O)O)c(=O)c2ccc(C)nc21 [NALIDIXIC ACID]
MIC (Staphylococcus aureus [14]): 32 µg/mL (≈ 138 µM) | MIC (Staphylococcus aureus [15]): 64 µg/mL (≈ 276 µM) | MIC (Staphylococcus aureus [16]): 32 µg/mL (≈ 138 µM) | MIC (Staphylococcus aureus [17]): 32 µg/mL (≈ 138 µM)
